Data on 1 molecule can be found in ChEMBL document CHEMBL4765366, “Targeting fungal virulence factor by small molecules: Structure-based discovery of novel secreted aspartic protease 2 (SAP2) inhibitors” (Eur J Med Chem, 2020).

Active and inactive are the calls of the source. The calls are words filed in the database; no cut-off is given here. Some results are limits rather than exact numbers.

What is called inhibition is the drop in the measured response relative to a control, in per cent. What is called IC50 is the point on the concentration scale where inhibition reaches its midpoint.

Assay [1] deals with Candida albicans. Kind of assay: Antifungal activity against azole resistant Candida albicans 0304103 infected in ICR mouse assessed as reduction in fungal burden in kidney at 10 mg/kg, ip administered for 4 days. It is filed as functional, organism-based. Particulars: time 4.0 day. In a few lines: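 Female ICR mice (20–25 g) were immunosuppressed with cyclophosphamide, 100 mg/kg ip in saline. After 24 h they were infected iv with 0.2 mL of 1×10^5 CFU/mL cells. Starting 24 h after infection, mice (4 per group) received the drug ip once daily for four days; controls received saline or fluconazole 10 mg/kg. Kidneys were homogenized and plated on YPD at 30°C for log10 CFU.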

The subject of assay [2] is Candida albicans. Kind of assay: Downregulation of EFG1 in azole resistant Candida albicans 0304103 at 64 ug/ml by qRT-PCR analysis. It is filed as functional. The settings on record: dose 64.0 µg/ml.
Assay [3] deals with Candida albicans. Kind of assay: Antibiofilm activity against azole resistant Candida albicans 0304103 assessed as inhibition of biofilm formation at 32 ug/ml in presence of fluconazole incubated for 24 hrs by XTT-dye based assay relative to control. It is filed as functional. Background: Tetrazolium dyes change colour on reduction, which living cells bring about.
Assay [4] relates to Candida albicans. Kind of assay: Downregulation of SAP2 in azole resistant Candida albicans 0304103 at 64 ug/ml by qRT-PCR analysis. The assay is classed as functional. Particulars: dose 64.0 µg/ml. Background: Quantitative PCR measures a nucleic acid by following its amplification.
Assay [5] concerns Candida tropicalis. Kind of assay: Antibiofilm activity against azole resistant Candida tropicalis 10186 assessed as inhibition of biofilm formation incubated for 24 hrs by XTT-dye based assay. Particulars: dose 4-64 µg/ml. The assay is classed as functional, organism-based. The essentials: (§1)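 Cell suspensions (1.0 × 10^5 CFU/mL) were adhered for 90 min at 37°C, then rinsed three times with PBS. Compounds were added at a range of concentrations from 2 mg/mL DMSO stocks, with fluconazole as the positive control. Plates were cultured 24 h at 37°C, and biofilm was measured semi-quantitatively by XTT reduction.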

Assay [6] relates to Candida albicans. Kind of assay: Inhibition of hyphal formation in azole sensitive Candida albicans SC5314 at 4 to 32 ug/ml incubated for 3 hrs by microscopic imaging analysis. The assay is classed as functional, organism-based. The settings on record: dose 4-32 µg/ml. The essentials:
(§2)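 Yeast cells (1.0 × 10^5 CFU/mL) were exposed to a range of compound concentrations, with fluconazole as the positive drug. Plates were incubated at 37°C for 3 h (C. albicans 0304103 and SC5314) or 7 h (C. tropicalis 10186). Hyphal growth was then observed and photographed by microscopy.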

The subject of assay [7] is Candida albicans. Kind of assay: Inhibition of hyphal formation in azole sensitive Candida albicans SC5314 at 128 ug/ml incubated for 3 hrs by microscopic imaging analysis. It is filed as functional. In a few lines:
as §2

In assay [8] the test system is Candida albicans. Kind of assay: Antibiofilm activity against azole resistant Candida albicans 0304103 assessed as inhibition of biofilm formation incubated for 24 hrs by XTT-dye based assay. It is filed as functional, organism-based. The settings on record: dose 4-64 µg/ml. In a few lines:
as §1

In assay [9] the test system is Candida albicans. Kind of assay: Antibiofilm activity against azole resistant Candida albicans 0304103 assessed as inhibition of biofilm formation at 0.5 ug/ml in presence of fluconazole incubated for 24 hrs by XTT-dye based assay. It is filed as functional, organism-based. The settings on record: dose 0.5 µg/ml.
Assay [10] can be described thus: Inhibition of recombinant Candida albicans SAP2 using Dabcyl-Arg-Lys-Pro-Ala-Leu-Phe-Phe-Arg-Leu-Glu (EDANS)-Arg-OH as substrate incubated for 30 mins followed by substrate addition and measured after 30 mins by spectrophotometry.
Assay [11] relates to Candida tropicalis. Kind of assay: Inhibition of hyphal formation in azole resistant Candida tropicalis 10186 at 64 ug/ml incubated for 7 hrs by microscopic imaging analysis. The assay is classed as functional. The essentials: as §2
Assay [12] deals with Candida albicans. Kind of assay: Inhibition of hyphal formation in azole resistant Candida albicans 0304103 at 4 to 32 ug/ml incubated for 3 hrs by microscopic imaging analysis. The assay is classed as functional, organism-based. Particulars: dose 4-32 µg/ml. In a few lines: as §2
The subject of assay [13] is Candida albicans. Kind of assay: Downregulation of ECE2 in azole resistant Candida albicans 0304103 at 64 ug/ml by qRT-PCR analysis. It is filed as functional. Particulars: dose 64.0 µg/ml.
Assay [14] concerns Candida albicans. Kind of assay: Downregulation of ALS3 in azole resistant Candida albicans 0304103 at 64 ug/ml by qRT-PCR analysis. The settings on record: dose 64.0 µg/ml. The assay is classed as functional.
Assay [15] deals with Candida tropicalis. Kind of assay: Inhibition of hyphal formation in azole resistant Candida tropicalis 10186 at 4 to 16 ug/ml incubated for 7 hrs by microscopic imaging analysis. It is filed as functional, organism-based. The settings on record: dose 4-16 µg/ml. In a few lines: as §2
The subject of assay [16] is Candida albicans. Kind of assay: Upregulation of CPH1 in azole resistant Candida albicans 0304103 at 64 ug/ml by qRT-PCR analysis. Particulars: dose 64.0 µg/ml. It is filed as functional.
Assay [17] concerns Candida albicans. Kind of assay: Inhibition of recombinant Candida albicans SAP2 at 100 uM using Dabcyl-Arg-Lys-Pro-Ala-Leu-Phe-Phe-Arg-Leu-Glu (EDANS)-Arg-OH as substrate incubated for 30 mins followed by substrate addition and measured after 30 mins by spectrophotometry relative to control. The settings on record: time 60.0 min. The essentials:
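FRET assay with purified expressed C. albicans SAP2 in 50 mM sodium citrate, 50 mM NaCl, pH 4.5. Compound (diluted in DMSO) was preincubated with enzyme 30 min before adding the Dabcyl/EDANS peptide substrate (18.75 μM solution in DMSO). Reaction ran 30 min at 30 °C, then fluorescence was read at ex 340, em 485 nm. Pepstatin A was the positive control.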

For assay [18], the system named is Candida albicans. Kind of assay: Upregulation of TEC1 in azole resistant Candida albicans 0304103 at 64 ug/ml by qRT-PCR analysis. It is filed as functional. Particulars: dose 64.0 µg/ml.
The subject of assay [19] is Candida albicans. Kind of assay: Inhibition of hyphal formation in azole resistant Candida albicans 0304103 at 128 ug/ml incubated for 3 hrs by microscopic imaging analysis. It is filed as functional. In a few lines: as §2
The subject of assay [20] is Candida tropicalis. Kind of assay: Antibiofilm activity against azole resistant Candida tropicalis 10186 assessed as inhibition of biofilm formation at 64 ug/ml incubated for 24 hrs by XTT-dye based assay relative to control. The assay is classed as functional. The essentials:
as §1

For the molecule `Cc1ccc(CN2C(=O)/C(=C/c3ccc(OCC(=O)O)cc3OCC(=O)O)c3ccc(-c4ccc(C)cc4)cc32)cc1`, the result in the assay with Candida albicans [1], in the assay with Candida albicans [2], with Candida albicans [4], in the assay on Candida albicans [13], in the assay on Candida albicans [14] and in the assay on Candida albicans [16] was Active. Further, the outcome in the assay with Candida albicans [18] was Active. Further, the inhibition at 32 µg/mL in the assay with Candida albicans [3] stood at 90%. Moreover, the inhibition entry is “Dose-dependent effect” with Candida tropicalis [5], “Dose-dependent effect” in the assay on Candida albicans [8] and 100% with Candida albicans [17]. In addition, the inhibition entry in the assay with Candida albicans [6] and with Candida albicans [12] was “inactive” each time. The inhibition at 128 µg/mL in the assay with Candida albicans [7] and in the assay on Candida albicans [19] was 100% throughout. For the same molecule, the inhibition entry with Candida albicans [9] and with Candida tropicalis [15] was “Active” each time. The IC50 in assay [10] is 920 nM. Also, the values for the inhibition at 64 µg/mL with Candida tropicalis [11] and in the assay with Candida tropicalis [20] were 100% and over 50%, respectively.
